Data as given in ChEMBL document CHEMBL4627300, “Discovery of 1,8-naphthyridin-2-one derivative as a potent and selective sphingomyelin synthase 2 inhibitor” (Bioorg Med Chem, 2020).
Converted amounts (≈) assume the structure as drawn. The source made the active and inactive calls. The rule behind the calls is not given here.

Experiments:
[1] = molecular target: T1, Phosphatidylcholine:ceramide cholinephosphotransferase 1 (Homo sapiens, UniProt Q86VZ5); test: Inhibition of human recombinant C-terminal FLAG-tagged SMS1 expressed in mammalian expression system using C14-phosphatidylcholineD72 and C17-ceramide pre-incubated for 60 mins followed by incubation with substrate for 30 mins measured by RapidFire/MS assay
T1 sequence (Q86VZ5 whole entry): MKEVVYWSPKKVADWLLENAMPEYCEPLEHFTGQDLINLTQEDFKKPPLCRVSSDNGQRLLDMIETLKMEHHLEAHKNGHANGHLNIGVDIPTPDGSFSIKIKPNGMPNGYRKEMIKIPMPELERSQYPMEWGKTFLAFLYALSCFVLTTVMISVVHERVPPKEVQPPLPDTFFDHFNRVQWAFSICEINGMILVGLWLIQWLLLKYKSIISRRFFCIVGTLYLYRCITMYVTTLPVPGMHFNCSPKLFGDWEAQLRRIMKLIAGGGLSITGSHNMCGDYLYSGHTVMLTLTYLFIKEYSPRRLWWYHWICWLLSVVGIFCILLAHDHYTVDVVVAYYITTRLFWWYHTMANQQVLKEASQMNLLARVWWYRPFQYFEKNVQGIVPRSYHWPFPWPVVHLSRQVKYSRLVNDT
Summary of the method: (§1)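 C-terminal FLAG-tagged full-length SMS (human SMS1, mouse SMS2, human SMS2) transiently expressed in FreeStyle293 cells for 2 days; total membranes isolated by ultracentrifugation. Enzyme (30 µg/mL) preincubated 60 min with compound, then reacted 30 min at room temperature. Buffer: KCl, 0.1% BSA, 0.03% NP-40 substitute, 1 mM DTT, 10% DMSO. Substrates: 50 µM C14-PC-D72 and 1 µM C17-ceramide. Stopped with 2-propanol/formic acid containing C17-SM internal standard. Product C17-SM-d13 measured by RapidFire SPE and positive SRM MS. % inhibition calculated from peak area ratios against vehicle and no-reaction controls.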

[2] = molecular target: T2, Phosphatidylcholine:ceramide cholinephosphotransferase 2 (Homo sapiens, UniProt Q8NHU3); test: Inhibition of human recombinant C-terminal FLAG-tagged SMS2 expressed in Freestyle293 cell membrane using C14-phosphatidylcholineD72 and C17-ceramide pre-incubated for 60 mins followed by incubation with substrate for 30 mins measured by RapidFire/MS assay; summary of the method: as §1
T2 sequence (Q8NHU3 whole entry): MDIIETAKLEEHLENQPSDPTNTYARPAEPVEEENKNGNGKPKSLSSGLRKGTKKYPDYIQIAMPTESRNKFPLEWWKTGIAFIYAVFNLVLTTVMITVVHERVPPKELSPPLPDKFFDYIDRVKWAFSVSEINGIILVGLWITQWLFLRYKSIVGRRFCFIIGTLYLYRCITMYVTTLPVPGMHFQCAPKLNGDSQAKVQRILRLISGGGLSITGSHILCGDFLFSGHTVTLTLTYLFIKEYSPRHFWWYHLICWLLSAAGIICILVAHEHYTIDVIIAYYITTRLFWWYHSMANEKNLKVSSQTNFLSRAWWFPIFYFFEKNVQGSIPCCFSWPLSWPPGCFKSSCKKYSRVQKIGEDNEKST

[3] = molecular target: T3, Phosphatidylcholine:ceramide cholinephosphotransferase 2 (Mus musculus, UniProt Q9D4B1); test: Inhibition of mouse recombinant C-terminal FLAG-tagged SMS2 expressed in mammalian expression system using C14-phosphatidylcholineD72 and C17-ceramide pre-incubated for 60 mins followed by incubation with substrate for 30 mins measured by RapidFire/MS assay; summary of the method: as §1
T3 sequence (Q9D4B1 whole entry): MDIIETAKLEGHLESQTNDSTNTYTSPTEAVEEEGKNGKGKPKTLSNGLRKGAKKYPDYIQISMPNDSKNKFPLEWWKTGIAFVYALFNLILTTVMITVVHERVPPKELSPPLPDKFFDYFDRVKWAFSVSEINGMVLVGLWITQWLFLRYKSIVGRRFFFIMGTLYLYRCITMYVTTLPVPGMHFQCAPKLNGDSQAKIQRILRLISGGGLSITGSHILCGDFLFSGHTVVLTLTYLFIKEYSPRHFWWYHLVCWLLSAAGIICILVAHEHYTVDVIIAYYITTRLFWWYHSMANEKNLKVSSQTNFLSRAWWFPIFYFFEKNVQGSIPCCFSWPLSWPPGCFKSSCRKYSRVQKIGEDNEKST

[4] = Inhibition of SMS (unknown origin); design: species or system Homo sapiens
[5] = Aqueous solubility of DMSO dissolved compound in buffer solution at pH 6.8 by LC-MS/MS analysis; format: physicochemical
Summary of the method: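 Compound in DMSO added to aqueous buffer at pH 6.8 and incubated. Precipitate removed by filter-plate filtration; dissolved compound in filtrate quantified by LC/MS/MS.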

[6] = Permeability of compound in buffer solution at pH 7.4 by PAMPA method; format: ADME; conditions: read-out: permeability
Summary of the method: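 Membrane permeability measured at pH 7.4.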

[7] = Cmax in KK-AY/Ta mouse at 100 mg/kg, po; format: ADME, organism-based; design: dose 100 mg/kg, route oral; conditions: in vivo
Summary of the method: (§2)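 Single 100 mg/kg dose given orally or subcutaneously to KK-Ay/Ta mice. Plasma drug concentration followed to 24 h. […] MRT is the mean residence time.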

[8] = tested on: Mus musculus; test: In vivo inhibition of SMS2 in KK-AY/Ta mouse assessed as decrease in hepatic SM (22:00) levels at 100 mg/kg, sc qd for 7 days measured after last dosing by LC/MS analysis; format: functional, organism-based
Summary of the method: (§3)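 Male KK-Ay/Ta mice, 10 weeks old, dosed orally or subcutaneously once or twice daily for 7 days; vehicle-treated controls. Livers removed under anesthesia the morning after the last dose. Tissue homogenized in isopropanol (100 mg/mL) by ball-mill and centrifuged; supernatant SM (22:0) measured by reverse-phase LC/MS.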

[9] = MRT in KK-AY/Ta mouse at 100 mg/kg, sc; format: ADME, organism-based; conditions: in vivo; summary of the method: as §2
[10] = Drug concentration in KK-AY/Ta mouse at 100 mg/kg, sc measured upto 24 hrs; format: ADME, organism-based; conditions: in vivo, read-out: Drug uptake; summary of the method: as §2
[11] = Cmax in KK-AY/Ta mouse at 100 mg/kg, sc; format: ADME, organism-based; design: dose 100 mg/kg, route subcutaneous; conditions: in vivo; summary of the method: as §2
[12] = tested on: Mus musculus; test: In vivo inhibition of SMS2 in KK-AY/Ta mouse assessed as decrease in hepatic SM (22:00) levels at 100 mg/kg, po qd for 7 days measured after last dosing by LC/MS analysis; format: functional, organism-based; summary of the method: as §3
[13] = MRT in KK-AY/Ta mouse at 100 mg/kg, po; format: ADME, organism-based; conditions: in vivo; summary of the method: as §2
[14] = Drug concentration in KK-AY/Ta mouse at 100 mg/kg, po measured upto 24 hrs; format: ADME, organism-based; conditions: in vivo, read-out: Drug uptake; summary of the method: as §2
[15] = AUC (0 to 24 hrs) in KK-AY/Ta mouse at 100 mg/kg, po; format: ADME, organism-based; design: dose 100 mg/kg, time < 24 hr, route oral; conditions: in vivo; summary of the method: as §2
[16] = AUC (0 to 24 hrs) in KK-AY/Ta mouse at 100 mg/kg, sc; format: ADME, organism-based; design: time < 24 hr, dose 100 mg/kg, route subcutaneous; conditions: in vivo; summary of the method: as §2
[17] = Tmax in KK-AY/Ta mouse at 100 mg/kg, sc; format: ADME, organism-based; conditions: in vivo; summary of the method: as §2
[18] = tested on: Mus musculus; test: In vivo inhibition of SMS2 in KK-AY/Ta mouse assessed as decrease in hepatic SM (22:00) levels at 200 mg/kg, po bid for 7 days measured after last dosing by LC/MS analysis; format: functional, organism-based; summary of the method: as §3
[19] = Tmax in KK-AY/Ta mouse at 100 mg/kg, po; format: ADME, organism-based; conditions: in vivo; summary of the method: as §2
[20] = tested on: Mus musculus; test: In vivo inhibition of SMS2 in KK-AY/Ta mouse assessed as decrease in hepatic SM (22:00) levels at 200 mg/kg, sc bid for 7 days measured after last dosing by LC/MS analysis; format: functional, organism-based; summary of the method: as §3

Compound | IC50 [1] | IC50 [2] | IC50 [3] | solubility kinetic [5] | Papp [6] | further results
CN(Cc1cc(C(F)(F)F)cc(C(F)(F)F)c1)C(=O)c1c(N2CCC(OCc3ccccc3)C2)c2ccccc2n(C)c1=O (centres undefined) | 15000 nM | 610 nM | 660 nM |  |  | 
S=C(S)OC1C[C@H]2C[C@@H]1[C@H]1CCC[C@@H]21 (some centres undefined) |  |  |  |  |  | IC50 [4]: > 100000 nM
CN(Cc1cc(C(F)(F)F)cc(C(F)(F)F)c1)C(=O)c1c(OCCOCc2ccccc2)c2ccccc2n(C)c1=O | 22000 nM | 380 nM | 590 nM |  |  | 
CN(Cc1cc(C(F)(F)F)cc(C(F)(F)F)c1)C(=O)c1c(OCCCc2ccccc2)c2ccccc2n(C)c1=O | 14000 nM | 210 nM | 120 nM |  |  | 
CC(C)CCOc1c(C(=O)N(C)Cc2cc(C(F)(F)F)cc(C(F)(F)F)c2)c(=O)n(C)c2ccccc12 | > 100000 nM | 350 nM | 260 nM |  |  | 
CN(Cc1cc(C(F)(F)F)cc(C(F)(F)F)c1)C(=O)c1c(N2CCCCC2)c2ccccc2n(C)c1=O | > 100000 nM | 11000 nM |  |  |  | 
CCCOc1c(C(=O)N(C)Cc2cc(C(F)(F)F)cc(C(F)(F)F)c2)c(=O)n(C)c2ccccc12 | > 100000 nM | 2100 nM |  |  |  | 
CN(Cc1cc(C(F)(F)F)cc(C(F)(F)F)c1)C(=O)c1c(OCCCC2CCCCC2)c2ccccc2n(C)c1=O | 14000 nM | 480 nM | 190 nM |  |  | 
CN(Cc1cc(C(F)(F)F)cc(C(F)(F)F)c1)C(=O)c1c(OCCCC(F)(F)F)c2ccccc2n(C)c1=O | 25000 nM | 120 nM | 240 nM |  |  | 
CN(Cc1cc(C(F)(F)F)cc(C(F)(F)F)c1)C(=O)c1c(N2CCCC2)c2ccccc2n(C)c1=O | > 100000 nM |  | 1100 nM |  |  | 

Further lines, with some results ahead:

IC50 [1] | IC50 [2] | IC50 [3] | solubility kinetic [5] | Papp [6] | Compound | further results
3400 nM | 30 nM | 7.7 nM | < 0.16 µg/mL | 1.1 ×10⁻⁶ cm/s | CN(Cc1cc(C(F)(F)F)cc(C(F)(F)F)c1)C(=O)c1c(OCCCC2CCN(C(=O)OC(C)(C)C)CC2)c2ccccc2n(C)c1=O | 
10000 nM | 130 nM | 32 nM | 7.3 µg/mL (≈ 12 µM) | 24.1 ×10⁻⁶ cm/s | COc1cc(CN(C)C(=O)c2c(OCCCC3CCN(C(=O)OC(C)(C)C)CC3)c3cccnc3n(C)c2=O)cc(OC)c1 | 
850 nM | 47 nM | 3 nM | < 0.3 µg/mL | 72.1 ×10⁻⁶ cm/s | CN(Cc1cc(C(F)(F)F)cc(C(F)(F)F)c1)C(=O)c1c(OCCCC2CCN(C(=O)OC3(C)CC3)CC2)c2cccnc2n(C)c1=O | 
15000 nM | 380 nM | 51 nM | < 0.08 µg/mL | 27.5 ×10⁻⁶ cm/s | CCOc1cc(CN(C)C(=O)c2c(OCCCC3CCN(C(=O)OC(C)(C)C)CC3)c3ccccc3n(C)c2=O)cc(OCC)c1 | 
> 100000 nM | 1600 nM | 340 nM | 33 µg/mL (≈ 54.2 µM) | 26 ×10⁻⁶ cm/s | COc1cc(CN(C)C(=O)c2c(OCCCC3CCN(C(=O)OC(C)(C)C)CC3)c3cnccc3n(C)c2=O)cc(OC)c1 | 
2400 nM | 45 nM | 2.2 nM | 0.79 µg/mL (≈ 1.23 µM) | 42.4 ×10⁻⁶ cm/s | COc1cc(CN(C)C(=O)c2c(OCCCC3CCN(C(=O)OC4(C)CC4)CC3)c3cccnc3n(C)c2=O)cc(C(F)(F)F)c1 | Cmax [7]: 6500 ng/mL; inhibition [8]: Active; MRT [9]: 9.4 h; concentration at 24 h [10]: 230 ng/mL; Cmax [11]: 700 ng/mL; inhibition [12]: inactive; MRT [13]: 3 h; concentration at 24 h [14]: 7 ng/mL; AUC(0-t) at 24 h [15]: 18000 ng·h/mL; AUC(0-t) at 24 h [16]: 12000 ng·h/mL; Tmax [17]: 8 h; inhibition [18]: inactive; Tmax [19]: 0.83 h; inhibition [20]: Active
19000 nM | 91 nM | 19 nM | 1.8 µg/mL (≈ 2.96 µM) | 29.5 ×10⁻⁶ cm/s | COc1cc(CN(C)C(=O)c2c(OCCCC3CCN(C(=O)OC(C)(C)C)CC3)c3ccccc3n(C)c2=O)cc(OC)c1 | 
18000 nM | 300 nM | 14 nM | 16 µg/mL (≈ 26.4 µM) | 20 ×10⁻⁶ cm/s | COc1cc(CN(C)C(=O)c2c(OCCCC3CCN(C(=O)OC4(C)CC4)CC3)c3cccnc3n(C)c2=O)cc(OC)c1 | 
